Assay results from different studies.
ADRA1B: Alpha-1B adrenergic receptor (ADRA1B, Homo sapiens, UniProt P35368)
PARP3: Protein mono-ADP-ribosyltransferase PARP3 (PARP3, Homo sapiens, UniProt Q9Y6F1)
Mapk1: Mitogen-activated protein kinase 1 (Mapk1, Mus musculus, UniProt P63085)
Ptgs2: Prostaglandin G/H synthase 2 (Ptgs2, Mus musculus, UniProt Q05769)

SMILES	target	test	test system	setting	inhibition [%]
O=C1C=Cc2occ(C(=O)c3ccccc3)c2C1=O	Interstitial collagenase (MMP1, Homo sapiens, UniProt P03956)	enzyme activity, inhibitor	–	100 µM	≤ 0
N#Cc1cc(Cn2c(N3CCCC3)nc3ccccc32)ccc1F	ADRA1B	ligand displacement	–	10 µM	-7.54
O=C1NCCCc2c(O)cccc21	PARP3	enzyme activity, inhibitor	–	10 µM	20
CCN(CC)CCNC(=O)c1c(C)[nH]c(/C=C2\C(=O)Nc3ccc(F)cc32)c1C	Mapk1	enzyme activity, inhibitor	–	0.3 µM	-16
CCN1CCN(Cc2ccc(NC(=O)c3ccc(C)c(Oc4ccnc5[nH]ccc45)c3)cc2C(F)(F)F)CC1	Microtubule-associated serine/threonine-protein kinase 4 (MAST4, Homo sapiens, UniProt O15021)	target engagement in cells, inhibitor, chemoproteomics	Huh-7	1 µM	-11.5
CN(C)C1CCN(CC#Cc2nn(C3CCCC3)c3nc(NCc4ccccc4)ncc23)C1 (stereo not drawn)	Interleukin-1 receptor-associated kinase 4 (IRAK4, Homo sapiens, UniProt Q9NWZ3)	enzyme activity, inhibitor, FRET	–	10 µM	0
Cc1ccc(Nc2nccc(N(C)c3ccc4c(C)n(C)nc4c3)n2)cc1S(N)(=O)=O	Mapk1	enzyme activity, inhibitor	–	0.3 µM	-2
COc1ccc2c(c1)C(CC(=O)O)=C/C2=C\c1ccc(SC)cc1	Ptgs2	enzyme activity, inhibitor	–	4 µM	8
CCN(CC)c1ccc(C2Nc3ccc(C(=O)c4ccccc4)cc3NC3=C2C(=O)CC(C)(C)C3)cc1 (stereo not drawn)	ADRA1B	ligand displacement, radioligand	–	10 µM	-5
Oc1cccc(Nc2nc(-c3ccc(F)cc3F)cs2)c1	ADRA1B	cell-free assay	–	10 µM	16.4
Ic1cccc2cnccc12	PARP3	enzyme activity, inhibitor	–	10 µM	7
O=C(O)Cc1ccccc1Nc1c(F)cccc1Cl	Ptgs2	enzyme activity, inhibitor	–	10 µM, with preincubation	25
CCN(c1cc(C#CCN2CCOCC2)cc(C(=O)NCc2c(C)cc(C)[nH]c2=O)c1C)[C@H]1CC[C@H](N(C)CCOC)CC1	Histone-lysine N-methyltransferase NSD3 (NSD3, Homo sapiens, UniProt Q9BZ95)	enzyme activity, inhibitor	–	1 µM	16
COc1cc2c(cc1OC)-c1nnnn1CCC2	PARP3	enzyme activity, inhibitor	–	10 µM	45
COc1cc(CCN2CCN(CCCc3ccccc3)CC2)ccc1O	Sodium-dependent dopamine transporter (Slc6a3, Mus musculus, UniProt Q61327)	ligand displacement, radioligand	–	10 µM, cell membranes	20
O=C1CCNC(=O)c2cc(Cl)c(Cl)cc21	PARP3	enzyme activity, inhibitor	–	10 µM	85
CC/C(=N\NC(=O)NCc1cccc(O)c1)c1ccc(O)c(C)c1O	cAMP-dependent protein kinase catalytic subunit gamma (PRKACG, Homo sapiens, UniProt P22612)	enzyme activity, inhibitor	–	0.1 µM	91
Cn1cnc(Br)c1C1=CN(c2ncnc3[nH]cnc23)CCS1	Myosin-IIIa (MYO3A, Homo sapiens, UniProt Q8NEV4)	enzyme activity, inhibitor, radiometric	–	2 µM	29.9
